Experimental data: paper PMC3217903 (Biochemistry, 2011)
Values belong to the molecule of their own block, whether it stands above or below them.

Tests used:
[1] = Stopped-flow association and dissociation kinetics, PM; format: binding
Procedure, shortened: (§1)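 Stopped-flow FRET in binding buffer plus 10 mM DTT, 25°C, on plasma-membrane-mimic vesicles. Association: 0.5 μM PH domain mixed with vesicles (300 μM total lipid, 3 μM accessible PIP); kon from the dominant fast phase of a double-exponential fit. Dissociation: preformed complex mixed with excess IP6 (PI(3,4,5)P3: 10 mM wild type, 20 mM mutants; PI(4,5)P2: 8 mM). KD = koff/kon; ≥3 runs averaged.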

[2] = IP6 binding to free PH domain, intrinsic tryptophan fluorescence titration; conditions: read-out: KD(IP6); free PH domain 0.5 μM, 25°C, binding buffer plus 10 mM DTT
Procedure, shortened: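 GST-fused PH domain (0.5 μM) titrated with IP6. Intrinsic Trp excitation 284 nm; emission 322 nm (GRP1) or 340 nm (PLCδ1). A parallel control with sodium phosphate at six times the IP6 concentration is subtracted after dilution correction. KD from nonlinear least-squares hyperbolic fit. Triplicate titrations, mean ±1 SD; reported constants average ≥3 independent fits.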

[3] = Competitive displacement assay; format: binding; conditions: ratio of equilibrium KD values
Procedure, shortened: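 Human GRP1 PH (residues 255–392) or mouse PLCδ1 PH (12–142) GST fusions, made in E. coli BL21. Sonicated vesicles mimic the plasma membrane (PE/PC/PS/PI/SM/CH/dPE/PIPn, 27.5/10.5/21/4.5/4.5/25/5/2 mol%). Sample: 0.5 μM protein, 300 μM total lipid, 3 μM accessible PI(4,5)P2 or PI(3,4,5)P3, pH 7.4 HEPES/KCl buffer plus 10 mM DTT, 25°C. IP6 titrated while FRET decrease is monitored. Protein-free control subtracted. KD(PIPn) calculated from fitted KI(IP6)app and KD(IP6).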

[4] = Stopped-flow association and dissociation kinetics, PM; format: binding; remark: listed apart in the source
Procedure, shortened: as §1

NIH 3T3 cells = test: Live cell imaging of plasma membrane targeting of citrine-coupled PH domains; format: cell-based; conditions: serum-starved NIH 3T3 cells
Procedure, shortened: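 NIH 3T3 fibroblasts grown in DMEM with 10% FBS and transfected with Lipofectamine 2000 (4 μg DNA) with N-terminal citrine–PH fusions. Replated 24–48 h post-transfection, then serum-starved 6 h in DMEM with 0.2% BSA at 37°C. Imaged live by wide-field fluorescence microscopy in HEPES-buffered HBSS, pH 7.4, with 0.01% BSA.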

- Kd ([1]; read-out: KD (koff/kon), PM(+)PI(3,4,5)P3, calculated from kinetic constants): 55 ± 1 nM
- Kd [2]: 20000 ± 3000 nM
- weaker binding of membrane-bound PI(4,5)P2 than PI(3,4,5)P3 [3]: over 200 fold
B1: WT: native PH domain of human GRP1 (residues 255–392), GST-fusion purified; citrine fusion in cells (protein, UniProt O43739 255-392, looked up, fragment)
chain: GNDLTHTFFNPDREGWLLKLGGGRVKTWKRRWFILTDNCLYYFEYTTDKEPRGIIPLENLSIREVEDPRKPNCFELYNPSHKGQVIKACKTEADGRVVEGNHVVYRISAPSPEEKEEWMKSIKASISRDPFYDMLATR
modifications: PH domain GST or citrine fusion
- kon ([1]; PM(+)PI(3,4,5)P3, 25°C): 14 ± 1 ×10^6 M^−1 s^−1
- koff ([1]; PM(+)PI(3,4,5)P3, excess IP6, 25°C): 0.79 ± 0.01 s⁻¹

- Kd ([4]; read-out: KD (koff/kon), PM(+)PI(4,5)P2, calculated from kinetic constants): 81 ± 5 nM
- Kd [2]: 4000 ± 1000 nM
B2: PLCδ1: PH domain of mouse PLCδ1 (residues 12–142), PI(4,5)P2-specific control (protein, UniProt Q8R3B1 12-142, looked up, fragment)
chain: GLQDDPDLQALLKGSQLLKVKSSSWRRERFYKLQEDCKTIWQESRKVMRSPESQLFSIEDIQEVRMGHRTEGLEKFARDIPEDRCFSIVFKDQRNTLDLIAPSPADVQHWVQGLRKIIDRSGSMDQRQKLQ
modifications: PH domain
- kon ([4]; PM(+)PI(4,5)P2, 25°C): 180 ± 10 ×10^6 M^−1 s^−1
- koff ([4]; PM(+)PI(4,5)P2, excess IP6, 25°C): 15 ± 1 s⁻¹
- relocation from plasma membrane to cytoplasm on PI(4,5)P2 hydrolysis (NIH 3T3 cells; 20 μM ionomycin, 2 mM extracellular Ca2+, three minute): fully relocates
- cellular distribution in resting cells (NIH 3T3 cells; citrine fusion): targeted to plasma membrane
